The record followed here is paper PMC6740333 (Bioconjugate chemistry, 2018).

Where two headings read alike, the source gives them in different places.

The test system of one series is MDCK cells. Put plainly: Cell viability assay. It is filed as cell-based, canine. Conditions: read-out: Cell viability IC50, MTT, mean of triplicate. Summed up: (§1)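 HepaRG, MDCK (canine kidney) or LLC-PK1 (pig kidney) cells were grown at 37°C, 5% CO2 in RPMI 1640 with 10% FBS, 1% glutamine and 1% penicillin–streptomycin. Cells were exposed for 24 h at 37°C to serial dilutions of sulfobetaine surfactant in medium (final-volume concentrations). MTT (0.5%) was added for 4 h, formazan was dissolved in DMSO 16 h in the dark, and A590 was read against medium-only controls. Triplicate.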

Series [1] can be described thus: Dispersion stability of surfactant-stabilized GNRs at high ionic strength. Conditions: 1 M NaCl. It is filed as physicochemical. The method in brief:
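Citrate-stabilized gold nanorods were centrifuged and redispersed twice in 0.1 M NaCl containing millimolar zwitterionic sulfobetaine surfactant. Ionic strength was then raised with brine to 0.5 or 1.0 M. Dispersion stability was followed as retention of optical density, measured by absorbance spectrophotometry, after one day and one week.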

Another series deals with HepaRG cells. Put plainly: Cell viability assay. It counts as cell-based, human. Summed up: as §1
In a further series the test system is SKOV-3 cells. Put plainly: Cell viability assay. It is filed as cell-based. The note with it: Homo sapiens, SK-OV-3, 24 h, read-out: Cell viability IC50. Summed up: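 SKOV-3 cells in folate-free RPMI 1640 (10% FBS, 1% penicillin–streptomycin) were seeded at 5,000 cells/100 μL and preincubated 24 h at 37°C, 5% CO2. Serial dilutions in medium (final-volume concentrations) were added for 24 h at 37°C. MTT (0.5%) was then added for 4 h, followed by DMSO solubilization 16 h at 25°C in the dark. A590 was normalized to medium-only cells. Triplicate.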

The next series has as its system LLC-PK1 cells. Put plainly: Cell viability assay. It is filed as cell-based, pig. Conditions: read-out: Cell viability IC50; LLC-PK1, MTT, mean of triplicate. Summed up: as §1
Setting [2] is: read-out: Cell viability IC50, MTT, mean of triplicate.

Consider `CCCCCCCCCCCCCC(=O)NCCC[N+](C)(C)CCCS(=O)(=O)[O-]` [ASB-14], for which the half-inhibitory concentration (IC50) with MDCK cells came out at 120 µM; with HepaRG cells (setting [2]), 105 µM. Besides, the results for the “retention of optical density of stabilized GNRs” value (from here on “retention”) in series [1] (after one day) and in series [1] (after one week) were “over 90%” and 80%, respectively.
For `CCCCCCCCCCCCCCCC(=O)NCCC[N+](C)(C)CCCS(=O)(=O)[O-]` [ASB-16], in that order: 81 µM, 58 µM, “over 90%” and 80%.
Consider `CCCCCCCCCCCCCCCCCC[N+](C)(C)CCCS(=O)(=O)[O-]` [C18-SB, 3-(N,N-dimethyloctadecylammonio)sulfopropyl betaine], for which the values for the IC50 in the series with MDCK cells and in the series with HepaRG cells (setting [2]) were 56 µM and 52 µM, respectively. The “retention” value in series [1] (after one day) is given as “over 90%”; in series [1] (after one week), 80%.
For the molecule `CCCCCCCCCCCCCCCC[N+](C)(C)C` [CTAB, cetyltrimethylammonium bromide], the IC50 came to 8 µM with SKOV-3 cells and 8 µM in the series on HepaRG cells (Homo sapiens, read-out: Cell viability IC50).
In the case of `CCCCCCCC/C=C\CCCCCCCC[N+](C)(C)CCCS(=O)(=O)[O-]` [OSB, oleylsulfobetaine], the half-inhibitory concentration (IC50) is 42 µM in the series on MDCK cells, 62 µM in the series on LLC-PK1 cells and 32 µM with HepaRG cells (setting [2]). Besides, the “retention” value was “over 90%” in series [1] (after one day) and 80% in series [1] (after one week).
